Test results as given in ChEMBL document CHEMBL1127023, “Nonpeptide angiotensin II receptor antagonists. Synthesis and biological activity of benzimidazoles” (J Med Chem, 1993).

Experiments:
[1] = In vitro for inhibition of specific binding of [125I]-angiotensin II (0.2 nM) to bovine adrenal cortex
Rattus norvegicus [2] = assay: In vivo for inhibition of the Angiotensin II (0.1 ug/kg) induced increase in blood pressure in conscious male rat at 10 mg/kg for 0.5h/1h; format: functional
Rattus norvegicus [3] = assay: In vivo for inhibition of the Angiotensin II (0.1 ug/kg) induced increase in blood pressure in conscious male rat at 30 mg/kg for 3h/7h; format: functional
In short: (§1)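 Conscious male Jcl:Sprague-Dawley rats (300–400 g), femoral artery and vein cannulated under pentobarbital the day before. AII 100 ng/kg iv was given twice as control. Compound was dosed orally as a gum arabic suspension, then AII challenges were repeated. Pressor-response inhibition was read at 3 and 7 h after dosing, from duplicate experiments.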

[4] = target: Angiotensin II receptor (Rattus norvegicus) (UniProt P29089+P25095+P35351); assay: In vivo inhibition of angiotensin II (0.1 ug/kg) induced increase in blood pressure in conscious male rat at 3 mg/kg for 3h/7h.; format: functional, organism-based; design: dose 3 mg/kg
In short: as §1

Rattus norvegicus [5] = assay: In vivo inhibition of angiotensin II (0.1 ug/kg)-induced increase in blood pressure in conscious male rat at 10 mg/kg for 3h/7h; format: functional
In short: as §1

Rattus norvegicus [6] = assay: In vivo for inhibition of the Angiotensin II (0.1 ug/kg) induced increase in blood pressure in conscious male rat at 100 mg/kg for 3h/7h; format: functional
In short: as §1

[7] = In vitro for inhibition of specific binding of [125I]-angiotensin II (0.02 nM) to bovine adrenal cortex; format: tissue-based, Bos taurus
Rattus norvegicus [8] = assay: In vivo inhibition of angiotensin II (0.1 ug/kg) induced increase in blood pressure in conscious male rat at 10 mg/kg for 3h/7h; format: functional
In short: as §1

| IC50 [1] | SMILES | inhibition in vivo at 30 mg/kg (Rattus norvegicus [3]) | inhibition [4] | other results |
| --- | --- | --- | --- | --- |
| 3.1 µM | CCCCc1nc2ccc(Cl)cc2n1Cc1ccc(-c2ccccc2-c2nn[nH]n2)cc1 | 18% | – | inhibition in vivo at 10 mg/kg (Rattus norvegicus [2]): 23% |
| 3.4 µM | CCCCc1nc2cccc(C(=O)O)c2n1Cc1ccc(-c2ccccc2-c2nnnn2C)cc1 | – | 77% | – |
| 0.9 µM | CCCCc1nc2ccccc2n1Cc1ccc(-c2ccccc2-c2nn[nH]n2)cc1 | 18% | – | inhibition in vivo at 10 mg/kg (Rattus norvegicus [5]): 13%; inhibition in vivo at 10 mg/kg (Rattus norvegicus [2]): 52% |
| – | CCCCc1nc2c(C(N)=O)cccc2n1Cc1ccc(-c2ccccc2-c2nn[nH]n2)cc1 | 28% | – | – |
| 2.8 µM | CCCCc1nc2cccc(OC)c2n1Cc1ccc(-c2ccccc2-c2nn[nH]n2)cc1 | – | -6% | – |
| 0.91 µM | CCCCc1nc2cc(OC)ccc2n1Cc1ccc(-c2ccccc2-c2nn[nH]n2)cc1 | – | – | inhibition in vivo at 10 mg/kg (Rattus norvegicus [2]): 60%; inhibition in vivo at 100 mg/kg (Rattus norvegicus [6]): 84% |
| 0.25 µM | CCCCc1nc2cccc(CC(=O)OCC)c2n1Cc1ccc(-c2ccccc2-c2nn[nH]n2)cc1 | 82% | 24% | – |
| 5.5 µM | CCCCc1nc2cc(C(=O)O)ccc2n1Cc1ccc(-c2ccccc2-c2nn[nH]n2)cc1 | – | 7% | – |
| 0.33 µM | CCCCc1nc2cccc(C)c2n1Cc1ccc(-c2ccccc2-c2nn[nH]n2)cc1 | – | 8% | – |
| 1.1 µM | CCCCc1nc2ccc(OC)cc2n1Cc1ccc(-c2ccccc2-c2nn[nH]n2)cc1 | – | – | inhibition in vivo at 10 mg/kg (Rattus norvegicus [2]): 77%; inhibition in vivo at 100 mg/kg (Rattus norvegicus [6]): 5% |
| 0.44 µM | CCCCc1nc2cc(Cl)cc(C(=O)OC)c2n1Cc1ccc(-c2ccccc2-c2nn[nH]n2)cc1 | – | 57% | – |
| 1.5 µM | CCCCc1nc2cc(Cl)ccc2n1Cc1ccc(-c2ccccc2-c2nn[nH]n2)cc1 | -8% | – | inhibition in vivo at 10 mg/kg (Rattus norvegicus [2]): 45% |
| 1.4 µM | CCCCc1nc2cccc(C(=O)OCC)c2n1Cc1ccc(-c2ccccc2-c2nn[nH]n2)cc1 | – | 51% | – |
| 0.55 µM | CCCCc1nc2cccc(C(=O)O)c2n1Cc1ccc(-c2ccccc2-c2nn[nH]n2)cc1 | – | 91% | – |
| 2.6 µM | CCCCc1nc2cccc(CC(=O)O)c2n1Cc1ccc(-c2ccccc2-c2nn[nH]n2)cc1 | – | – | – |
| 1.1 µM | CCCCc1nc2cccc(O)c2n1Cc1ccc(-c2ccccc2-c2nn[nH]n2)cc1 | 56% | 2% | – |
| 0.32 µM | CCCCc1nc2cccc(C(=O)OC)c2n1Cc1ccc(-c2ccccc2-c2nn[nH]n2)cc1 | – | 78% | – |

| IC50 [1] | SMILES | inhibition in vivo at 30 mg/kg (Rattus norvegicus [3]) | inhibition [4] | other results |
| --- | --- | --- | --- | --- |
| 0.45 µM | CCCCc1nc2cccc(CO)c2n1Cc1ccc(-c2ccccc2-c2nn[nH]n2)cc1 | 41% | 16% | – |
| 0.66 µM | CCCCc1nc2cccc(C(=O)O)c2n1Cc1ccc(-c2ccccc2C(=O)O)cc1 | 46% | 2% | – |
| – | CCCCc1nc2ccc(C)c(C(=O)OCC)c2n1Cc1ccc(-c2ccccc2-c2nn[nH]n2)cc1 | 100% | 13% | IC50 [7]: 0.91 µM |
| 0.74 µM | CCCCc1nc2cc(C(=O)OC)ccc2n1Cc1ccc(-c2ccccc2-c2nn[nH]n2)cc1 | – | – | inhibition in vivo at 100 mg/kg (Rattus norvegicus [6]): -13% |
| – | CCCCc1nc2cc(Cl)cc(C(=O)O)c2n1Cc1ccc(-c2ccccc2-c2nn[nH]n2)cc1 | – | 23% | – |
| 2.4 µM | CCCCc1nc2cccc(CN(C)C)c2n1Cc1ccc(-c2ccccc2-c2nn[nH]n2)cc1 | – | 12% | – |
| 0.6 µM | CCCCc1nc2cccc(COC)c2n1Cc1ccc(-c2ccccc2-c2nn[nH]n2)cc1 | – | 54% | – |
| 0.54 µM | CCCCc1nc2cccc(C(=O)NC(C)C)c2n1Cc1ccc(-c2ccccc2-c2nn[nH]n2)cc1 | – | – | – |
| 7.2 µM | CCCCc1nc2c(C(=O)OC)cccc2n1Cc1ccc(-c2ccccc2-c2nn[nH]n2)cc1 | 9% | – | – |
| 0.34 µM | CCCCc1nc2ccc(C)c(C(=O)O)c2n1Cc1ccc(-c2ccccc2-c2nn[nH]n2)cc1 | – | 40% | – |
| 1.1 µM | CCCCc1nc2ccccc2n1Cc1ccc(-c2ccccc2C(=O)O)cc1 | – | – | inhibition in vivo at 10 mg/kg (Rattus norvegicus [2]): 20%; inhibition in vivo at 100 mg/kg (Rattus norvegicus [6]): 45% |
| 0.44 µM | CCCCc1nc2ccc(C(=O)OC)cc2n1Cc1ccc(-c2ccccc2-c2nn[nH]n2)cc1 | 0% | – | – |
| 9 µM | CCCCc1nc2ccc(C(=O)O)cc2n1Cc1ccc(-c2ccccc2-c2nn[nH]n2)cc1 | 9% | – | – |
| 0.87 µM | CCCCc1nc2cc(C)cc(C(=O)OC)c2n1Cc1ccc(-c2ccccc2-c2nn[nH]n2)cc1 | – | 41% | – |
| 1.3 µM | CCCCc1nc2cc(C)cc(C(=O)O)c2n1Cc1ccc(-c2ccccc2-c2nn[nH]n2)cc1 | – | 80% | – |
| > 10 µM | CCCCc1nc2c(C(=O)O)cccc2n1Cc1ccc(-c2ccccc2-c2nn[nH]n2)cc1 | – | – | inhibition in vivo at 10 mg/kg (Rattus norvegicus [8]): 19% |
| 1.2 µM | CCCCOC(=O)c1cccc2nc(CCCC)n(Cc3ccc(-c4ccccc4-c4nn[nH]n4)cc3)c12 | 78% | 9% | – |
